Assay results as given in ChEMBL document CHEMBL3046780, “Syntheses and herbicidal activity of new triazolopyrimidine-2-sulfonamides as acetohydroxyacid synthase inhibitor” (Bioorg Med Chem, 2010).

What was measured:
[1] = system: Polygonum humifusum; experiment: Post-emergence herbicidal activity against Polygonum humifusum assessed as growth inhibition at 75 g ai/ha measured 15 days post compound treatment under green house conditions; format: functional; conditions: 360 h, read-out: GI
Procedure, shortened: (§1)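 Compounds formulated as 100 g/L emulsifiable concentrate (DMF solvent, Tween-80 emulsifier), diluted with water, sprayed post-emergence on pot-grown weeds in clay soil (pH 6.5, 1.6% organic matter). Seeds sown 1-3 cm deep, grown at 15-30 °C. Dicots were treated at the 2-leaf stage and monocots at the 1-leaf stage. Untreated and DMF-treated controls were included. Injury was rated visually 15 days after treatment.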

[2] = system: Polygonum humifusum; experiment: Post-emergence herbicidal activity against Polygonum humifusum assessed as growth inhibition at 37.5 g ai/ha measured 15 days post compound treatment under green house conditions; format: functional; conditions: 360 h, read-out: GI; procedure, shortened: as §1
[3] = system: Galium aparine; experiment: Post-emergence herbicidal activity against Galium aparine assessed as growth inhibition at 75 g ai/ha measured 15 days post compound treatment under green house conditions; format: functional; conditions: 360 h, read-out: GI; procedure, shortened: as §1
[4] = system: Galium aparine; experiment: Post-emergence herbicidal activity against Galium aparine assessed as growth inhibition at 150 g ai/ha measured 15 days post compound treatment under green house conditions; format: functional; conditions: 360 h, read-out: GI; procedure, shortened: as §1
[5] = system: Galium aparine; experiment: Post-emergence herbicidal activity against Galium aparine assessed as growth inhibition at 37.5 g ai/ha measured 15 days post compound treatment under green house conditions; format: functional; conditions: 360 h, read-out: GI; procedure, shortened: as §1
[6] = system: Eclipta prostrata; experiment: Post-emergence herbicidal activity against Eclipta prostrata assessed as growth inhibition at 150 g ai/ha measured 15 days post compound treatment under green house conditions; format: functional; conditions: 360 h, read-out: GI; procedure, shortened: as §1
[7] = system: Amaranthus retroflexus; experiment: Post-emergence herbicidal activity against Amaranthus retroflexus assessed as growth inhibition at 150 g ai/ha measured 15 days post compound treatment under green house conditions; format: functional; conditions: 360 h, read-out: GI; procedure, shortened: as §1
[8] = system: Brassica juncea; experiment: Post-emergence herbicidal activity against Brassica juncea assessed as growth inhibition at 150 g ai/ha measured 15 days post compound treatment under green house conditions; format: functional; conditions: 360 h, read-out: GI; procedure, shortened: as §1
[9] = system: Poa annua; experiment: Post-emergence herbicidal activity against Poa annua assessed as growth inhibition at 150 g ai/ha measured 15 days post compound treatment under green house conditions; format: functional; conditions: 360 h, read-out: GI; procedure, shortened: as §1
[10] = system: Digitaria sanguinalis; experiment: Post-emergence herbicidal activity against Digitaria sanguinalis (hairy crabgrass) assessed as growth inhibition at 150 g ai/ha measured 15 days post compound treatment under green house conditions; format: functional; conditions: 360 h, read-out: GI; procedure, shortened: as §1
[11] = system: Echinochloa crus-galli; experiment: Post-emergence herbicidal activity against Echinochloa crus-galli (barnyard grass) assessed as growth inhibition at 150 g ai/ha measured 15 days post compound treatment under green house conditions; format: functional; conditions: 360 h, read-out: GI; procedure, shortened: as §1
[12] = system: Chenopodium album; experiment: Post-emergence herbicidal activity against Chenopodium album assessed as growth inhibition at 37.5 g ai/ha measured 15 days post compound treatment under green house conditions; format: functional; conditions: 360 h, read-out: GI; procedure, shortened: as §1
[13] = system: Cyperus iria; experiment: Post-emergence herbicidal activity against Cyperus iria assessed as growth inhibition at 150 g ai/ha measured 15 days post compound treatment under green house conditions; format: functional; conditions: 360 h, read-out: GI; procedure, shortened: as §1
[14] = system: Cyperus iria; experiment: Post-emergence herbicidal activity against Cyperus iria assessed as growth inhibition at 75 g ai/ha measured 15 days post compound treatment under green house conditions; format: functional; conditions: 360 h, read-out: GI; procedure, shortened: as §1
[15] = system: Cyperus iria; experiment: Post-emergence herbicidal activity against Cyperus iria assessed as growth inhibition at 37.5 g ai/ha measured 15 days post compound treatment under green house conditions; format: functional; conditions: 360 h, read-out: GI; procedure, shortened: as §1
[16] = system: Cerastium arvense; experiment: Post-emergence herbicidal activity against Cerastium arvense assessed as growth inhibition at 150 g ai/ha measured 15 days post compound treatment under green house conditions; format: functional; conditions: 360 h, read-out: GI; procedure, shortened: as §1
[17] = system: Cerastium arvense; experiment: Post-emergence herbicidal activity against Cerastium arvense assessed as growth inhibition at 75 g ai/ha measured 15 days post compound treatment under green house conditions; format: functional; conditions: 360 h, read-out: GI; procedure, shortened: as §1
[18] = system: Cerastium arvense; experiment: Post-emergence herbicidal activity against Cerastium arvense assessed as growth inhibition at 37.5 g ai/ha measured 15 days post compound treatment under green house conditions; format: functional; conditions: 360 h, read-out: GI; procedure, shortened: as §1
[19] = system: Polygonum humifusum; experiment: Post-emergence herbicidal activity against Polygonum humifusum assessed as growth inhibition at 150 g ai/ha measured 15 days post compound treatment under green house conditions; format: functional; conditions: 360 h, read-out: GI; procedure, shortened: as §1
[20] = system: Eclipta prostrata; experiment: Post-emergence herbicidal activity against Eclipta prostrata assessed as growth inhibition at 75 g ai/ha measured 15 days post compound treatment under green house conditions; format: functional; conditions: 360 h, read-out: GI; procedure, shortened: as §1
[21] = system: Eclipta prostrata; experiment: Post-emergence herbicidal activity against Eclipta prostrata assessed as growth inhibition at 37.5 g ai/ha measured 15 days post compound treatment under green house conditions; format: functional; conditions: 360 h, read-out: GI; procedure, shortened: as §1
[22] = system: Rumex acetosa; experiment: Post-emergence herbicidal activity against Rumex acetosa assessed as growth inhibition at 150 g ai/ha measured 15 days post compound treatment under green house conditions; format: functional; conditions: 360 h, read-out: GI; procedure, shortened: as §1
[23] = system: Rumex acetosa; experiment: Post-emergence herbicidal activity against Rumex acetosa assessed as growth inhibition at 75 g ai/ha measured 15 days post compound treatment under green house conditions; format: functional; conditions: 360 h, read-out: GI; procedure, shortened: as §1
[24] = system: Rumex acetosa; experiment: Post-emergence herbicidal activity against Rumex acetosa assessed as growth inhibition at 37.5 g ai/ha measured 15 days post compound treatment under green house conditions; format: functional; conditions: 360 h, read-out: GI; procedure, shortened: as §1
[25] = system: Amaranthus retroflexus; experiment: Post-emergence herbicidal activity against Amaranthus retroflexus assessed as growth inhibition at 75 g ai/ha measured 15 days post compound treatment under green house conditions; format: functional; conditions: 360 h, read-out: GI; procedure, shortened: as §1
[26] = system: Amaranthus retroflexus; experiment: Post-emergence herbicidal activity against Amaranthus retroflexus assessed as growth inhibition at 37.5 g ai/ha measured 15 days post compound treatment under green house conditions; format: functional; conditions: 360 h, read-out: GI; procedure, shortened: as §1
[27] = system: Chenopodium album; experiment: Post-emergence herbicidal activity against Chenopodium album assessed as growth inhibition at 150 g ai/ha measured 15 days post compound treatment under green house conditions; format: functional; conditions: 360 h, read-out: GI; procedure, shortened: as §1
[28] = system: Chenopodium album; experiment: Post-emergence herbicidal activity against Chenopodium album assessed as growth inhibition at 75 g ai/ha measured 15 days post compound treatment under green house conditions; format: functional; conditions: 360 h, read-out: GI; procedure, shortened: as §1
[29] = biological target: T1, Acetolactate synthase, chloroplastic (Arabidopsis thaliana, UniProt P17597)
T1 sequence (P17597 whole entry): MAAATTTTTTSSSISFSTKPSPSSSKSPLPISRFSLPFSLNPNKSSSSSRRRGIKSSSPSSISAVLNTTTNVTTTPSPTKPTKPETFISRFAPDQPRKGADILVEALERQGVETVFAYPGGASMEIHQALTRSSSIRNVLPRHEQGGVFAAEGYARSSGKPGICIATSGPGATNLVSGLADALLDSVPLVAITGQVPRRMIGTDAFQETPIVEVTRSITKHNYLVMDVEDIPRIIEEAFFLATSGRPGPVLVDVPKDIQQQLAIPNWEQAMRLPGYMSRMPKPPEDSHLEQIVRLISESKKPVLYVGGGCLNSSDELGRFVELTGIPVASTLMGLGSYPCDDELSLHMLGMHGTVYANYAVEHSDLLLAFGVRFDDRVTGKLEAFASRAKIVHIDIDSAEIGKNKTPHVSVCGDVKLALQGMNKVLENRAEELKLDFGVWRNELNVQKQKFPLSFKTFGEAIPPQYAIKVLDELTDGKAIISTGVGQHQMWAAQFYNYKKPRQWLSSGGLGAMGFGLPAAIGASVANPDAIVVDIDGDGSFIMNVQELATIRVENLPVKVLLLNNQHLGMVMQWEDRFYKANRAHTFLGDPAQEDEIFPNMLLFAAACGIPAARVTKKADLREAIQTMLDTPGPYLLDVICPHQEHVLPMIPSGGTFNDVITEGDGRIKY

SMILES	inhibition of growth at 75 g/ha [1] [%]	inhibition of growth at 37.5 g/ha [2] [%]	inhibition of growth at 75 g/ha [3] [%]	inhibition of growth at 150 g/ha [4] [%]	inhibition of growth at 37.5 g/ha [5] [%]	inhibition of growth at 150 g/ha [6] [%]	inhibition of growth at 150 g/ha [7] [%]	inhibition of growth at 150 g/ha [8] [%]	inhibition of growth at 150 g/ha [9] [%]	inhibition of growth at 150 g/ha [10] [%]	inhibition of growth at 150 g/ha [11] [%]	inhibition of growth at 37.5 g/ha [12] [%]	inhibition of growth at 150 g/ha [13] [%]	inhibition of growth at 75 g/ha [14] [%]	inhibition of growth at 37.5 g/ha [15] [%]	inhibition of growth at 150 g/ha [16] [%]	inhibition of growth at 75 g/ha [17] [%]	inhibition of growth at 37.5 g/ha [18] [%]	inhibition of growth at 150 g/ha [19] [%]	inhibition of growth at 75 g/ha [20] [%]	further results
COc1ccn2nc(S(=O)(=O)Nc3cccc(Cl)c3Cl)nc2n1	50	50	50	50	50	≥ 50	≥ 50	≥ 80	< 50	< 50	< 50	< 50	50	50	50	< 50	< 50	< 50	50	50	inhibition of growth at 37.5 g/ha [21]: 50%; inhibition of growth at 150 g/ha [22]: 50%; inhibition of growth at 75 g/ha [23]: 50%; inhibition of growth at 37.5 g/ha [24]: 50%; inhibition of growth at 75 g/ha [25]: 50%; inhibition of growth at 37.5 g/ha [26]: 50%; inhibition of growth at 150 g/ha [27]: < 50%; inhibition of growth at 75 g/ha [28]: < 50%; Ki [29]: 14.8 µM
COC(=O)c1cccc(Cl)c1NS(=O)(=O)c1nc2nc(OC)ccn2n1	50	50	≥ 90	≥ 90	≥ 80	≥ 90	≥ 80	≥ 90	< 50	< 50	50	≥ 80	50	50	50	≥ 90	≥ 80	≥ 80	50	≥ 80	inhibition of growth at 37.5 g/ha [21]: 50%; inhibition of growth at 150 g/ha [22]: ≥ 80%; inhibition of growth at 75 g/ha [23]: ≥ 80%; inhibition of growth at 37.5 g/ha [24]: ≥ 80%; inhibition of growth at 75 g/ha [25]: ≥ 80%; inhibition of growth at 37.5 g/ha [26]: ≥ 80%; inhibition of growth at 150 g/ha [27]: ≥ 90%; inhibition of growth at 75 g/ha [28]: ≥ 90%; Ki [29]: 1.61 µM
Cc1ccn2nc(S(=O)(=O)Nc3c(F)cccc3F)nc2n1	≥ 90	≥ 80	50	≥ 80	50	≥ 90	≥ 90	≥ 90	50	≥ 80	50	50	50	50	50	≥ 90	≥ 90	≥ 90	≥ 90	≥ 90	inhibition of growth at 37.5 g/ha [21]: ≥ 90%; inhibition of growth at 150 g/ha [22]: ≥ 80%; inhibition of growth at 75 g/ha [23]: 50%; inhibition of growth at 37.5 g/ha [24]: 50%; inhibition of growth at 75 g/ha [25]: ≥ 90%; inhibition of growth at 37.5 g/ha [26]: ≥ 90%; inhibition of growth at 150 g/ha [27]: ≥ 90%; inhibition of growth at 75 g/ha [28]: ≥ 90%; Ki [29]: 0.36 µM
Cc1nc(C(F)(F)F)cc2nc(S(=O)(=O)Nc3c(Cl)cccc3Cl)nn12	≥ 80	50	≥ 80	≥ 80	50	≥ 90	< 50	≥ 90	< 50	< 50	< 50	≥ 80	50	50	50	50	50	< 50	≥ 80	50	inhibition of growth at 37.5 g/ha [21]: 50%; inhibition of growth at 150 g/ha [22]: ≥ 80%; inhibition of growth at 75 g/ha [23]: ≥ 80%; inhibition of growth at 37.5 g/ha [24]: ≥ 80%; inhibition of growth at 75 g/ha [25]: < 50%; inhibition of growth at 37.5 g/ha [26]: < 50%; inhibition of growth at 150 g/ha [27]: ≥ 90%; inhibition of growth at 75 g/ha [28]: ≥ 80%; Ki [29]: 5.02 µM
COC(=O)c1cccc(Cl)c1NS(=O)(=O)c1nc2c(Cl)c(C)nc(C)n2n1	50	50	≥ 80	≥ 80	≥ 80	≥ 50	50	≥ 90	< 50	< 50	< 50	≥ 80	50	50	50	50	50	< 50	50	50	inhibition of growth at 37.5 g/ha [21]: 50%; inhibition of growth at 150 g/ha [22]: 50%; inhibition of growth at 75 g/ha [23]: 50%; inhibition of growth at 37.5 g/ha [24]: 50%; inhibition of growth at 75 g/ha [25]: 50%; inhibition of growth at 37.5 g/ha [26]: 50%; inhibition of growth at 150 g/ha [27]: ≥ 80%; inhibition of growth at 75 g/ha [28]: ≥ 80%
